PMI act hi M6P – activators of human phosphomannose isomerase at near-saturating mannose 6-phosphate; actives 0.34% (n = 190,000); coupled PMI enzyme assay, resazurin fluorescence, 20 min; stronger effect = higher value; 1 = untreated enzyme, 0 = substrate-free blank; activation factor at 20 µM; P34949;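 active means activation factor of 2 or more at 20 µM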
Target sequence (P34949 whole entry, looked up): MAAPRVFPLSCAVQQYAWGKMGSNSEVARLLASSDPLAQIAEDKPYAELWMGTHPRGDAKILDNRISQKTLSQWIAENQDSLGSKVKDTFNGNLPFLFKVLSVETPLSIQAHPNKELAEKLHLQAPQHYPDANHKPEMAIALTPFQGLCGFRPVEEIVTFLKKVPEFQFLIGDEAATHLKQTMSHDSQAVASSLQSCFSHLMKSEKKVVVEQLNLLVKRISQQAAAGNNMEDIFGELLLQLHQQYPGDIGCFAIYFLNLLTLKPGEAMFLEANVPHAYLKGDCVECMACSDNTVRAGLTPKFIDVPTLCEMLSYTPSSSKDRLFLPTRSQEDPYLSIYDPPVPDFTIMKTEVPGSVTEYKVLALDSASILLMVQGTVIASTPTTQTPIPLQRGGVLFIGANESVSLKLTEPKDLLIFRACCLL
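Test system: human phosphomannose isomerase with PGI, G6PDH, diaphorase coupling enzymes; Amount: PMI at 15 ng/mL final; Reagent: Mannose-6-phosphate 1.0 mM (near-saturating) plus 0.22 mM NADP+; Timing: 20 min, room temperature; Technique: resorufin fluorescence at Ex 544/Em 590 nm; Dosing: 20 µM single dose.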
Diaphorase act – counter-screen for diaphorase-based assays: diaphorase activators and chemical reducers; Diaphorase/resazurin coupled assay, resorufin fluorescence, 16 min; stronger effect = higher value; 1 = vehicle wells, 0 = NADH-free wells; activation factor at 20 µM; actives 0.005% (n = 190,000); AID 1229;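 active means diaphorase activity raised at least twofold by the compound at 20 µM; inactive means activation factor below 2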
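Material: purified diaphorase enzyme from Clostridium kluyveri; Also added: 0.114 mM NADH and 0.1 mM resazurin, final amounts; Doses: single compound dose of 20 µM, 1% DMSO final; Times: 16 min enzyme reaction, ambient temperature; Detection: resorufin fluorescence, excitation 544 nm, emission 590 nm; Measure: increased resorufin signal from activators or reducing compounds.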
Lmaj promast – Leishmania major promastigote growth inhibition. Leishmania major promastigotes, resazurin fluorescence viability. AID 1063. actives 9% (n = 200,000). inhibition, % at 10 µM; in the data active means inhibition above about 50%;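 further: promastigotes grown with compound for 44 hours at 28 °C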
PMI act – phosphomannose isomerase (human) activation; P34949; purified human PMI, coupled resazurin fluorescence, 20 min; stronger effect = higher value; 1 = vehicle control, 0 substrate-free wells; activation factor at 20 µM; actives 0.005% (n = 190,000); AID 1214;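 active means activation factor of 2 or more at 20 µM, relative to plate controls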
WT yeast gro inh – growth inhibition of WT yeast, mitochondrial fusion screen. mitochondrial fusion phenotypic screen, WT strain. inhibition, % at 10 µM. actives 2.1% (n = 190,000). AID 1362; in the data active means inhibition above about 58%; tested in S. cerevisiae
The depositor's hits bear a star; / = not tested or not shown. In the library only some 10% were active in any assay of this set; here they are far more common.

SMILES	PMI act hi M6P	Diaphorase act	Lmaj promast	PMI act	WT yeast gro inh
CCC(=O)N/N=C(\C)CC(=O)Nc1ccc2c(c1)OCCO2	1	0.9	2	1	0
CC(C)(C)c1nn2cnnc2n(/N=C/c2ccc(O)cc2)c1=O	1	0.8	-5	1	-21
COc1ccc(N(C(=O)c2ccco2)C(C(=O)NC2CCCCC2)c2cccs2)cc1OC (centres undefined)	0.8	0.9	-1	1	-3
COc1cc(COCC(O)CN2CCN(CCN3C(=O)c4cccc5cccc(c45)C3=O)CC2)cc(OC)c1OC (centres undefined)	1.4	1.2	13	1.3	26
CC(=O)c1cnc2c(-c3cccc(Br)c3)cnn2c1C	1	0.9	88*	1.1	-27
CC(C)CC(=O)NC(c1cccs1)c1ccc2cccnc2c1O (centres undefined)	/	/	100*	/	0
COc1ccc(O)c(CNn2c(-c3ccc(Br)cc3)nc3ccccc3c2=O)c1	0.9	0.9	35	0.9	12
Cc1ccsc1/C=N\NC(=O)CCc1c(C)n[nH]c1C	1	1	2	1	4
CN(C)CCCNC(=O)c1cc2sc3ccccc3c2s1	1.1	1.1	92*	1.1	15
O=C1C(Cl)=C(NCCc2ccccc2)C(=O)N1CCc1ccccc1	1.1	1	-7	1.1	/
Cc1ccc(N2C(N)=C(C#N)C(c3ccsc3)C3=C2CC(C)(C)CC3=O)cc1 (centres undefined)	0.8	0.9	73*	1	3
COc1ccccc1CNCC(O)(c1ccc(Cl)cc1)c1ccc(Cl)cc1	0.9	0.9	100*	0.9	-3
O=C(NC1CCCCC1)C(=S)NCc1ccccc1	1	0.9	1	0.9	22
Cc1nc(/N=C(\N)NC(=O)N2c3ccccc3Sc3ccccc32)nc2ccccc12	0.8	0.7	97*	0.8	14
Cc1ccccc1C(=O)N/N=C/c1ccsc1C	1.1	1	7	1.1	-21
Cc1cccc(Cn2cnc3c(nnn3Cc3ccc(F)cc3)c2=O)c1	1	0.8	1	0.9	17
CCOc1ccccc1NC(=O)C(=O)N/N=C/c1ccc([N+](=O)[O-])cc1	0.9	0.9	-2	1.1	5
CC(C)NC(=O)C(=O)NCCCN1CCOCC1	0.9	0.9	-7	1	15
O=C(c1ccc(-c2ccccc2)cc1)c1ccccc1C(=O)N1CCOCC1	1	0.9	51*	0.9	-2
CC1CC(C)CN(CCOCCSc2ccccc2)C1 (centres undefined)	1	0.9	89*	1	32
CCCCn1c(-c2csc3c2CCC(C)C3)n[nH]c1=S (centres undefined)	0.9	0.9	19	0.8	76*
O=c1c(CN2CCN(c3ccccn3)CC2)coc2ccccc12	1	0.9	63*	1.1	-2
COc1ccc(NC(=O)CSc2nnc(NC(=O)c3ccc(S(=O)(=O)N4CCOCC4)cc3)s2)cc1	1.3	1.1	76*	1.2	-2
Cn1c(-c2ccc3c(c2)OCO3)cnc1NCc1ccccc1	0.9	0.8	63*	0.8	-11
O=C(c1ccc2c(c1)OCO2)N(Cc1ccco1)C1(C(=O)NC2CCCCC2)CCCCC1	1	1	31	1.1	59*
SMILES	PMI act hi M6P	Diaphorase act	Lmaj promast	PMI act	WT yeast gro inh
COc1ccccc1N=Nc1nc(-c2ccccc2)c(-c2ccccc2)[nH]1	1	0.9	67*	0.9	64*
O=C(CN1CCN(c2ccccc2O)CC1)Nc1ccc2c(c1)CCC2	0.8	0.7	-5	0.8	6
CC(C)CCN1CCN(Cc2ccc3nsnc3c2)CC1CCO (centres undefined)	1	0.7	41	1	7
CC(C)(O)CC[C@@H](O)[C@](C)(O)[C@H]1CC[C@@]2(O)C3=CC(=O)[C@@H]4C[C@@H](O)[C@@H](O)C[C@]4(C)C3CC[C@]12C (some centres undefined)	1	0.8	-15	0.9	8
CCn1cc(/C=N\NC(=O)C2(C)CC2(Cl)Cl)c(C)n1 (centres undefined)	0.9	0.9	-4	0.9	-10
C=CCOCCN(C)C1=NS(=O)(=O)c2cc([N+](=O)[O-])ccc21	0.9	0.9	100*	1	3
CCN1CCCC1CNCc1cc(OC)c(OC)c(OC)c1 (centres undefined)	1	0.9	0	1	-2
CC(OC(=O)c1ccccc1Nc1ccc(SC(F)F)cc1)C(N)=O (centres undefined)	0.8	0.7	55*	0.9	81*
O=C(CSc1nc2ccccc2o1)N1c2ccccc2Sc2ccc(C(F)(F)F)cc21	0.9	0.8	80*	0.8	12
Clc1ccc2c(N/N=C/c3ccccc3Br)ccnc2c1	1.1	1.1	99*	1.1	95
CCCCc1c(C)nc2ccccc2c1SCCC(=O)O	1	0.8	-4	1	-14
Cc1ccc(S(=O)(=O)c2cc3ccccc3nc2N)cc1	1.1	0.8	6	1	-16
OC1(c2cccc(C(F)(F)F)c2)CCN(c2ncnc3c2[nH]c2ccccc23)CC1	/	/	98*	/	85*
CCOC(=O)c1c(NC(=O)CCl)sc(CN(C)C)c1-c1ccccc1	1.1	0.9	91*	1.1	-12
CC1(C)Cc2ccccc2C(/C(=N/O)C(N)=O)=N1	0.9	0.9	61*	1	-11
CC1CCCN(C(=O)Cn2nnc(-c3cccnc3)n2)C1 (centres undefined)	0.9	0.8	-2	0.9	-5
COc1ccc(C(=O)C2CCCN(Cc3nc4ccccc4nc3C)C2)cc1OC (centres undefined)	0.9	0.7	80*	0.8	0
Cc1ncc(N=Nc2ccc(F)cc2)c(-c2ccc(Cl)cc2)n1	0.9	0.9	-2	0.9	8
COc1ccc(N2CCN(C(=O)CCNS(=O)(=O)c3ccc4c(c3)CCC(=O)N4)CC2)cc1	0.7	0.8	-4	0.9	-12
O=S(=O)(CC(CN1CCCCC1)N1CCCCC1)c1ccccc1 (centres undefined)	0.9	1	98*	0.9	-11
COC(=O)NCC(c1cccnc1)N1CCN(c2ccccc2OC)CC1 (centres undefined)	1	1	70*	1	19
COc1ccc(N2CCN(C(=O)c3c(-c4ccccc4)noc3C)CC2)cc1	1	0.9	-2	1	11
Cc1cc(C)c(NC2=NCC(=O)N2C2CCCCC2)c(C)c1	1	0.9	12	0.9	68*
c1ccc(-c2cn3nc(-c4ccccc4)cnc3n2)cc1	2.6*	0.9	-6	1.8	-9
CC1CC(C)(C)N2C(=O)C3(Nc4ccccc4S3)c3cccc1c32 (centres undefined)	1	0.9	32	1	67*
COc1cccc(/C=N/NC(=O)c2ccc(=O)n(C)c2)c1OC	1	1.1	-6	1	0

Screens: PubChem BioAssay, several laboratories
